Most compounds without a hit are left out; they make up all but 4.5% or so of the library.
TAAR1 ag: agonists of human TAAR1; CHO RD-HGA16 TAAR1, Fluo-8 calcium fluorescence; vehicle wells 0%, saturating PEA agonist 100%; activation, % at 3 µM; 360,000 compounds, 0.99% hits;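 active = activation above the mean activation of all test compounds in the run plus 3 SD, cut at about 38% in these data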
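System: CHO RD-HGA16 cells carrying human TAAR1 plus Gα16; Incubation: 17-24 h seeding, 75 min 37 °C dye, 30 min RT; Measured by: Fluo-8 fluorescence, 5 s baseline then 140 s kinetic read; Control set: DMSO and PEA EC100; Replication: single well for each compound.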
OX1R antag-1: antagonists of human orexin 1 receptor; AID 434989; CHO/OX1R cells, Fluo-8 calcium fluorescence, orexin A; inhibition, % at 5 µM; 330,000 compounds, 0.43% hits; O43613;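 active = inhibition above its plate's threshold, mean inhibition of all tested compounds on the plate plus 3 SD, cut at about 37% in these data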;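 also: 0% = orexin A challenge wells and 100% = SB-334867-A antagonist wells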
Target sequence (O43613 whole entry, looked up): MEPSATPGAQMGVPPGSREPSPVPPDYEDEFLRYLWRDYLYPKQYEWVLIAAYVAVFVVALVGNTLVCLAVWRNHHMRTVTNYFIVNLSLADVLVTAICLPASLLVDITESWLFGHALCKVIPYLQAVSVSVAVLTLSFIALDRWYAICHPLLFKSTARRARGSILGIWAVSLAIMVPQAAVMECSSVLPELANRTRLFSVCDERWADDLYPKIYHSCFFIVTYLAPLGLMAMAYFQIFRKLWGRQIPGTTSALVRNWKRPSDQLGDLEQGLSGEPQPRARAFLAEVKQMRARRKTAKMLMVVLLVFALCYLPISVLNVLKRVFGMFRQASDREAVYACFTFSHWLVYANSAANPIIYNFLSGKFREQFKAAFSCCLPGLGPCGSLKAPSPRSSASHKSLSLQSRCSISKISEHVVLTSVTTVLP
GPR7 antag: antagonists of human GPR7 (neuropeptides B/W receptor 1); GPR7-expressing cells, fluorescence antagonist assay; inhibition, % at 4.4 µM; 290,000 compounds, 1.1% hits; AID 1861; in the data active = inhibition above about 16%, passing the limit was not always enough;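 also: cells stimulated with the agonist NPW; 0% = agonist with vehicle and 100% = vehicle without agonist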
Target sequence (P48145 whole entry, looked up): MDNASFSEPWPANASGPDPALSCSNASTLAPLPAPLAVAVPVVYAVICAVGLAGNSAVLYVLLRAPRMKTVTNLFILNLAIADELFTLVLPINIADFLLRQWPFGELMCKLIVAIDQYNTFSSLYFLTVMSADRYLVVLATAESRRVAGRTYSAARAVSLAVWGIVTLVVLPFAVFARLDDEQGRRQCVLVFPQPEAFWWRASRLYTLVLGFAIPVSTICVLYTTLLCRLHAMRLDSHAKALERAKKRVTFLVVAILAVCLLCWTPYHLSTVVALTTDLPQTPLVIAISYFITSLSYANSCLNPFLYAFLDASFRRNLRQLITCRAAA
TAAR1 antagonist: human TAAR1 antagonism | CHO RD-HGA16 TAAR1, Fluo-8 calcium fluorescence, antagonist | inhibition, % at 3 µM | 360,000 compounds, 1.5% hits | AID 624466;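 active = inhibition above a per-plate cutoff, the mean inhibition of test compounds on that plate plus 3 SD, cut at about 49% in these data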;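 also: 0% = DMSO plus EC80 beta-PEA response and 100% = DMSO alone without agonist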
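Test system – hTAAR1-expressing CHO RD-HGA16 cells, Gα16-coupled · Also added – β-PEA at EC80 concentration, post-compound challenge · Compound – 3 µM, single point · Incubation – dye loading 75 min at 37 °C, then 30 min room temperature · Measured by – Fluo-8 intracellular calcium dye fluorescence, real-time kinetic reads · Benchmarks – vehicle and agonist controls · Replicates – singlicate, one well per test compound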
CHO parental Ca: counter-screen: ATP calcium response change in parental CHO cells | inhibition, % at 5.6 µM | AID 463079 | parental CHO-K1, ATP-induced calcium, Fluo-8 fluorescence | 330,000 compounds, 0.63% hits;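 active = inhibition above that plate's mean sample inhibition plus 3 SD, cut at about 26% in these data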;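 also: 0% = ATP-challenged DMSO wells and 100% = DMSO wells without ATP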
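Assay system: untransfected parental CHO cell line. Also added: ATP agonist challenge. Dosing: one dose, 5.6 µM nominal. Measured by: Fluo-8 fluorescence. Read-out: % inhibition. Benchmarks: ATP wells versus no-ATP DMSO wells. Repeats: no replicates.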
OX1R antag-2: antagonists of human orexin 1 receptor (OX1R). OX1R-expressing cells, FRET antagonist read-out. inhibition, % at 6.6 µM. 330,000 compounds, 1.8% hits; in the data active = inhibition mostly above about 38%, no sharp cut-off; inactive = mostly below about 40%;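 also: 0% = agonist challenge alone and 100% = reference antagonist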
OX1R Fluo8 conf: confirmation of human orexin 1 receptor antagonists | inhibition, % at 5 µM | AID 492963 | CHO/OX1R cells, orexin A calcium Fluo-8 fluorescence | 1,100 compounds, 38% hits | shares compounds with OX1R antag-1; in the data active = inhibition above about 29%;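 also: 0% = agonist challenge alone and 100% = reference antagonist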
CHO Ca triplic: counter-screen: parental CHO calcium response change, triplicate; shares compounds with OX1R antag-1; 1,100 compounds, 9.3% hits; parental CHO-K1, ATP-induced calcium, Fluo-8 fluorescence; inhibition, % at 5.6 µM;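 active = inhibition above a per-plate limit, the mean inhibition of that plate's test compounds plus 3 SD, cut at about 25% in these data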;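 also: 0% = ATP challenge with DMSO and 100% = DMSO without ATP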
OX1R HTRF confirm: confirmation of human orexin 1 receptor antagonists, HTRF format. shares compounds with OX1R antag-2. OX1R-expressing cells, HTRF antagonist assay. inhibition, % at 6.6 µM. 1,800 compounds, 49% hits; in the data active = inhibition above about 55%;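 also: CHO cells expressing OX1R stimulated with orexin A at about EC80; 0% = agonist challenge alone and 100% = reference antagonist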
CHO-K1 HTRF: signal in parental CHO-K1 cells, OX1R antagonist counter-screen; inhibition, % at 6.6 µM; shares compounds with OX1R antag-2; 1,800 compounds, 48% hits; HTRF counterscreen; in the data active = inhibition above about 17%;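 also: 0% = agonist challenge with vehicle and 100% = vehicle alone without agonist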
Active calls of the source: *; x = no result shown.

SMILES	TAAR1 ag	OX1R antag-1	GPR7 antag	TAAR1 antagonist	CHO parental Ca	OX1R antag-2	OX1R Fluo8 conf	CHO Ca triplic	OX1R HTRF confirm	CHO-K1 HTRF
Cc1cc(NC(=O)CSc2nc(-c3cccs3)nc3ccccc23)no1	-0.9	44.8*	x	11.9	0.1	61.5*	16.3	-16.1	82.2*	-5.0
CC(NCC(=O)Nc1ccccc1C(=O)NC1CC1)c1ccc(F)cc1F (stereo unspecified)	9.2	57.1*	x	16.0	-16.1	68.5*	44.4*	-7.4	87.2*	1.8
O=C(Nc1cc(Sc2ccccn2)cc([N+](=O)[O-])c1)c1ccc(Cl)cc1	15.4	39.6	-8.4	14.3	19.7	93.6*	-21.2	12.4	34.2	-2.3
Cc1ccc(C)c(OCCC(=O)NNC(=O)c2ccccc2)c1	1.1	17.5	x	4.3	8.0	13.9	-3.7	-2.6	x	x
COC(=O)c1ccccc1NC(=O)CSc1nc2ccsc2c(=O)n1Cc1ccc(C(=O)O)cc1	4.8	x	x	16.4	x	x	x	x	x	x
Cc1c(C(=O)OC(C)C(=O)N(C)Cc2ccccc2)oc2ccccc12 (stereo unspecified)	5.5	53.4*	x	5.2	-19.4	86.3*	52.9*	-10.1	87.6*	4.1
CC(=O)Nc1cccc(-c2nc3ccccc3s2)c1	2.6	26.1	-5.6	5.6	-24.1	76.0*	6.4	-6.8	54.0	0.8
N#CCCn1cc(/C=N/NC(N)=S)c(-c2ccc(-c3ccccc3)cc2)n1	5.8	26.5	-3.2	19.6	-3.3	2.2	10.1	3.8	x	x
CC(/C=N/NC(=O)c1cc(-c2cccs2)[nH]n1)=C\c1ccccc1	15.3	45.0*	-5.4	35.1	-14.5	88.2*	45.0*	-2.3	73.0*	11.3
CNc1nc(Nc2ccc(C)c(Cl)c2)c2cnn(C)c2n1	13.2	33.0	-2.4	29.2	-16.3	84.2*	8.9	-7.1	84.1*	12.2
COc1cccc([C@@H]2CC=C(C(=O)O)CN2S(=O)(=O)c2ccc(C)cc2)c1	14.7	-9.0	x	8.2	-15.7	11.1	x	x	x	x
Cc1nc2c(ccc3nc(NC(=O)Cc4cccc5ccccc45)sc32)s1	-1.0	56.2*	-9.7	2.6	-2.4	90.3*	63.6*	-19.1	89.9*	5.4
CC(C)CNc1cccc2c1S(=O)(=O)N(Cc1cccc(F)c1)[C@@H](C)[C@H](c1ccccc1)O2	-0.3	x	x	3.2	x	x	x	x	x	x
Nc1cccc(C#Cc2ccc3c(=O)c4ccccc4oc3c2)c1	11.9	51.5*	x	39.5	-33.3	72.4*	11.9	99.0*	49.5	8.4
COc1cccc(C2C(C#N)=C(N)Oc3c2oc(CO)cc3=O)c1OC (stereo unspecified)	4.3	-8.3	-3.2	0.7	-7.2	2.1	x	x	x	x
S=C(NCc1cccnc1)Nc1cccc2ccccc12	1.5	33.1	-3.5	9.9	-7.2	12.9	-0.8	-5.3	x	x
O=C(Nc1sc2c(c1C(=O)NCC1CCCO1)CCCC2)c1cccs1 (stereo unspecified)	7.3	48.0*	-8.9	32.9	14.8	40.0*	-4.0	-10.8	45.2	9.0
CSc1nc2ccc3nc(NC(=O)c4cccs4)sc3c2s1	8.4	56.4*	-6.0	8.8	-13.5	81.0*	84.8*	-8.6	94.8*	9.1
CCOC(=O)C1=C(C)NC2=C(C(=O)CC(c3cccs3)C2)C1c1cccs1 (stereo unspecified)	7.8	-21.4	-0.1	17.7	2.1	0.0	x	x	x	x
CCOC(=O)c1sc(N)nc1C(C)(C)C	6.3	40.9	0.6	-12.1	-10.1	20.2	-1.8	1.2	x	x
COc1ccc(C)cc1NC(=O)CSc1nnc(COc2ccccc2)n1Cc1ccco1	4.0	42.7	2.9	0.7	14.3	23.3	-17.0	-13.7	x	x
COc1ccc(CCNc2cc(=O)[nH]c(N)n2)cc1	x	76.0*	-4.3	x	-3.7	86.1*	11.5	1.8	55.3*	6.1
Cc1ccc(C)c(N(CC(=O)NC2CCCC2)C(=O)c2oc(C(C)(C)C)cc2C)c1	3.8	94.7*	22.7	-23.7	7.3	63.2*	47.2*	-2.5	71.2*	1.9
Nc1ccn([C@@H]2O[C@H](C(=O)N3CCN(CCO)CC3)[C@@H](O)[C@H]2O)c(=O)n1	0.6	x	x	7.5	x	x	x	x	x	x
Cc1ccc(N=C2NC(=O)/C(=C/c3cccn3C)S2)cc1C	0.3	57.5*	-5.1	-0.2	-32.9	78.8*	62.0*	-16.4	86.8*	6.9
SMILES	TAAR1 ag	OX1R antag-1	GPR7 antag	TAAR1 antagonist	CHO parental Ca	OX1R antag-2	OX1R Fluo8 conf	CHO Ca triplic	OX1R HTRF confirm	CHO-K1 HTRF
COc1ccc(/C=N/NC(=O)c2ccc3ccccc3c2)cc1OS(=O)(=O)c1ccc(NC(C)=O)cc1	12.2	59.8*	23.8	74.4*	18.2	63.0*	41.0*	13.3	52.7	-0.9
O=C(NCc1ccccc1)c1cc(C2CCCCN2C(=O)c2ccc(Cl)cc2)on1 (stereo unspecified)	-1.4	x	x	-11.8	x	x	x	x	x	x
Cc1cc(Br)ccc1NC(=O)CN(C)C(=O)c1cccc(S(=O)(=O)N2CCN(C)CC2)c1	10.9	x	x	-8.8	x	x	x	x	x	x
CC(=O)Nc1ccc(S(=O)(=O)N(C)Cc2ccccc2)cc1	6.0	-0.5	5.9	-6.0	0.5	20.1	x	x	x	x
O=C(Nc1ccc(Cl)c(Cl)c1)c1cccc(S(=O)(=O)NCc2cccnc2)c1	35.3	36.3	29.6*	25.1	-3.4	66.7*	38.3*	55.1*	77.3*	5.2
Cc1cc(C)c2cc(C#N)c(NCCNC(=O)c3ccncc3)nc2c1	-1.5	x	x	-18.6	x	x	x	x	x	x
O=C(CCNC(=O)c1ccco1)NCCN1C(=O)S/C(=C\c2ccc(F)cc2)C1=O	7.3	44.9*	x	14.7	-11.6	46.9*	19.2	2.8	90.5*	23.6*

Bioassay records: PubChem BioAssay, The Scripps Research Institute Molecular Screening Center
